Experimental data from ChEMBL document CHEMBL1129483, “Antitumor 2-(aminocarbonyl)-1,2-bis(methylsulfonyl)-1-(2-chloroethyl)- hydrazines” (1996).
“And” between values parts separate entries of the source, which are not always exact repeats. Equal values may be shown once.

Columns and labels:
Type in all cases: functional
Mus musculus [1] = test: Average percent change in body weight from onset to termination of therapy at dose 10(mg/kg)
Summary of the method: (§1)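 CD2F1 mice implanted ip with 10^5 L1210 leukemia cells (kept by serial passage in culture and periodic ip passage in donor mice). Drug given ip in 100% DMSO, at most 0.025 mL, once daily for 6 consecutive days starting 24 h after implantation. Groups of 5–10 mice; vehicle-treated tumor-bearing controls. Body weight change is the average percent from onset to termination of therapy, used as a toxicity index.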

Mus musculus [2] = test: Average percent change in body weight from onset to termination of therapy at dose 15(mg/kg); summary of the method: as §1
Mus musculus [3] = test: Average percent change in body weight from onset to termination of therapy at dose 5(mg/kg); summary of the method: as §1
Mus musculus [4] = test: Average survival time of treated /control mice*100 was determined at a daily dose of 10 mg/kg
Summary of the method: (§2)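 L1210 leukemia cells kept by serial passage in culture. 10^5 cells given ip to CD2F1 mice. Drug in 100% DMSO given ip once daily for 6 days starting 24 h after implant. 5–10 mice per group, with vehicle-treated controls. %T/C is average survival time of treated mice over controls ×100. 60-day survivors (cures) are excluded from the calculation.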

Mus musculus [5] = test: Average survival time of treated /control mice*100 was determined at a daily dose of 15 mg/kg; summary of the method: as §2
Mus musculus [6] = test: Average survival time of treated /control mice*100 was determined at a daily dose of 5 mg/kg; summary of the method: as §2
Mus musculus [7] = test: %60 day survivors were determined for the compound as the mouse […] at dose 15 mg/kg
Summary of the method: (§3)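 L1210 leukemia cells kept by serial passage in culture. 10^5 cells given ip to CD2F1 mice. Drug in 100% DMSO, at most 0.025 mL, given ip once daily for 6 consecutive days starting 24 h after implant. 5–10 mice per group, with vehicle-treated tumor-bearing controls. Value is the percentage of mice alive and symptom-free 60 days after tumor implant.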

Mus musculus [8] = test: Average percent change in body weight from onset to termination of therapy at dose 75(mg/kg); summary of the method: as §1
Mus musculus [9] = test: Average percent change in body weight from onset to termination of therapy at dose 100(mg/kg); summary of the method: as §1
Mus musculus [10] = test: Average percent change in body weight from onset to termination of therapy at dose 20(mg/kg); summary of the method: as §1
Mus musculus [11] = test: Average percent change in body weight from onset to termination of therapy at dose 25(mg/kg); summary of the method: as §1
Mus musculus [12] = test: Average percent change in body weight from onset to termination of therapy at dose 50(mg/kg); summary of the method: as §1
Mus musculus [13] = test: Average survival time of treated /control mice*100 was determined at a daily dose of 20 mg/kg; summary of the method: as §2
Mus musculus [14] = test: Average survival time of treated /control mice*100 was determined at a daily dose of 25 mg/kg; summary of the method: as §2
Mus musculus [15] = test: %60 day survivors were determined for the compound as the mouse […] at dose 10 mg/kg; summary of the method: as §3
Mus musculus [16] = test: %60 day survivors were determined for the compound as the mouse […] at dose 25 mg/kg; summary of the method: as §3
Mus musculus [17] = test: %60 day survivors were determined for the compound as the mouse […] at dose 50 mg/kg; summary of the method: as §3
Mus musculus [18] = test: %60 day survivors were determined for the compound as the mouse […] at dose 75 mg/kg; summary of the method: as §3
Mus musculus [19] = test: Average percent change in body weight from onset to termination of therapy at dose 150(mg/kg); summary of the method: as §1
Mus musculus [20] = test: Average survival time of treated /control mice*100 was determined at a daily dose of 150 mg/kg; summary of the method: as §2
Mus musculus [21] = test: Average survival time of treated /control mice*100 was determined at a daily dose of 50 mg/kg; summary of the method: as §2
Mus musculus [22] = test: %60 day survivors were determined for the compound as the mouse […] at dose 100 mg/kg; summary of the method: as §3
Mus musculus [23] = test: %60 day survivors were determined for the compound as the mouse […] at dose 150 mg/kg; summary of the method: as §3
Mus musculus [24] = test: %60 day survivors were determined for the compound as the mouse […] at dose 5 mg/kg; summary of the method: as §3
Mus musculus [25] = test: %60 day survivors were determined for the compound as the mouse […] at dose 20 mg/kg; summary of the method: as §3
Mus musculus [26] = test: Average survival time of treated /control mice*100 was determined at a daily dose of 100 mg/kg; summary of the method: as §2
Mus musculus [27] = test: Average survival time of treated /control mice*100 was determined at a daily dose of 75 mg/kg; summary of the method: as §2

Row | SMILES | Change (Mus musculus [1]) [%] | Change (Mus musculus [2]) [%] | Change (Mus musculus [3]) [%] | T/C (Mus musculus [4]) [%] | T/C (Mus musculus [5]) [%] | T/C (Mus musculus [6]) [%] | Survivors (Mus musculus [7]) [%] | Change (Mus musculus [9]) [%] | Change (Mus musculus [10]) [%] | Change (Mus musculus [11]) [%] | Change (Mus musculus [12]) [%] | T/C (Mus musculus [13]) [%] | Survivors (Mus musculus [15]) [%] | Survivors (Mus musculus [17]) [%] | further results
1 | CS(=O)(=O)N(CCCl)N(C(=O)NCCCCl)S(C)(=O)=O | -5.6 | -8.8 | -2.8 | 187 | 192 | 111 | 20 | – | – | – | – | – | – | – | –
2 | CCOC(=O)C(C)NC(=O)N(N(CCCl)S(C)(=O)=O)S(C)(=O)=O (centres undefined) | -1.4 | -0.5 | -2 | 178 | 185 | 170 | – | -2.5 | -1.5 | -2.5 | -3.3 | 227 | 20 | 100 | Change (Mus musculus [8]): -2.5%; T/C (Mus musculus [14]): 239%; Survivors (Mus musculus [16]): 60%; Survivors (Mus musculus [18]): 80%
3 | CCOC(=O)C(Cc1ccccc1)NC(=O)N(N(CCCl)S(C)(=O)=O)S(C)(=O)=O (centres undefined) | -0.5 | -1.9 | -2.5 | 165 | 160 | 147 | – | -2 | -1.9 | -0.9 | -2 | 174 | – | 60 | Change (Mus musculus [19]): -5%; T/C (Mus musculus [20]): 169%; T/C (Mus musculus [14]): 177%; T/C (Mus musculus [21]): 225%; Survivors (Mus musculus [22]): 100%; Survivors (Mus musculus [23]): 20%
4 | C=CCNC(=O)N(N(CCCl)S(C)(=O)=O)S(C)(=O)=O | -2.1 | -2.9 | -1.6 | 394 | – | 184 | 100 | – | – | – | – | – | 40 | – | Survivors (Mus musculus [24]): 20%
5 | CS(=O)(=O)N(CCCl)N(C(=O)NCCCl)S(C)(=O)=O | -4.7 | -4 | – | – | 216 | – | 80 | – | -10.4 | – | – | 239 | 100 | – | Survivors (Mus musculus [25]): 80%
6 | CCOC(=O)CNC(=O)N(N(CCCl)S(C)(=O)=O)S(C)(=O)=O | -1.4 | -0.5 | -1.5 | 202 | 202 | 151 | – | -4 | -3.7 | -0.5 | -2.5 | – | 20 | 80 | Change (Mus musculus [8]): -1.5%; T/C (Mus musculus [26]): 115%; T/C (Mus musculus [13]; 20 mg/kg): 191% and 138%; T/C (Mus musculus [27]): 119%; Survivors (Mus musculus [25]): 20%; Survivors (Mus musculus [16]): 100%; Survivors (Mus musculus [18]): 60%
7 | CNC(=O)N(N(CCCl)S(C)(=O)=O)S(C)(=O)=O [LAROMUSTINE] | -5.6 | -2.1 | 9.9 | – | – | 234 | 100 | – | – | – | – | – | 100 | – | Survivors (Mus musculus [24]): 40%
